Measurements as given in ChEMBL document CHEMBL1811823, “Quinazolinone linked pyrrolo[2,1-c][1,4]benzodiazepine (PBD) conjugates: Design, synthesis and biological evaluation as potential anticancer agents” (2010).
Calls of active or inactive are those of the source. The rule behind the calls is not given here.

Tests used:
A-375 [1] = assay: Increase in p21 mRNA expression in human A375 cells at 4 uM after 24 hrs by RT-PCR; assay type: functional, cell-based
In short: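 RT-PCR on RNA from A375 cells treated 24 h at 4 µM, using Bcl-2- or p21-specific primers with GAPDH as internal control. Products were visualized on 1% agarose gels stained with ethidium bromide. Untreated and DMSO-treated cells served as controls.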

SN12C = assay: Growth inhibition of human SN12C cells by NCI anti-cancer screening method; assay type: functional
KM12 = assay: Growth inhibition of human KM12 cells by NCI anti-cancer screening method; assay type: functional
SNB-75 = assay: Growth inhibition of human SNB75 cells by NCI anti-cancer screening method; assay type: functional
A549 = assay: Growth inhibition of human A549 cells by NCI anti-cancer screening method; assay type: functional
DU-145 = assay: Growth inhibition of human DU145 cells by NCI anti-cancer screening method; assay type: functional
UACC-62 = assay: Growth inhibition of human UACC62 cells by NCI anti-cancer screening method; assay type: functional
NCI-H460 = assay: Growth inhibition of human NCI-H460 cells by NCI anti-cancer screening method; assay type: functional
BT-549 = assay: Growth inhibition of human BT549 cells by NCI anti-cancer screening method; assay type: functional
A-375 [2] = assay: Induction of apoptosis in human A375 cells assessed as sub-G1 phase accumulation at 4 uM after 24 hrs by propidium iodide staining based flow cytometry; assay type: functional
In short: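 A375 cells (5×10^5 per 60 mm dish) were grown 24 h, then treated 24 h at 0–4 µM. Cells were harvested with trypsin-EDTA, fixed in ice-cold 70% ethanol for 30 min at 4 °C, treated with RNase A (1 mg/ml) for 30 min at 37 °C, and stained with propidium iodide. Cell-cycle distribution, including the sub-G1 fraction, was measured by flow cytometry. DMSO-exposed cells were the control.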

SNB-19 = assay: Growth inhibition of human SNB19 cells by NCI anti-cancer screening method; assay type: functional
M14 = assay: Growth inhibition of human M14 cells by NCI anti-cancer screening method; assay type: functional
A-375 [3] = assay: Cell cycle arrest in human A375 cells assessed as decrease in G2/M phase at 4 uM after 24 hrs by propidium iodide staining based flow cytometry; assay type: functional; set-up: scale not given: the % may be the effect or the level left
In short: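 A375 melanoma cells (DMEM, 10% FCS, 37 °C, 5% CO2) seeded at 5×10^5 per dish and grown 24 h, then exposed to 0–4 µM for 24 h. Harvested with trypsin-EDTA, fixed in ice-cold 70% ethanol, RNase A treated (1 mg/ml, 37 °C, 30 min), stained with propidium iodide and analysed by flow cytometry for phase distribution.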

NCI-H322M = assay: Growth inhibition of human NCI-H322M cells by NCI anti-cancer screening method; assay type: functional
786-0 = assay: Growth inhibition of human 786-0 cells by NCI anti-cancer screening method; assay type: functional
SK-MEL-5 = assay: Growth inhibition of human SK-MEL-5 cells by NCI anti-cancer screening method; assay type: functional
SK-MEL-2 = assay: Growth inhibition of human SK-MEL-2 cells by NCI anti-cancer screening method; assay type: functional
IGROV-1 = assay: Growth inhibition of human IGROV1 cells by NCI anti-cancer screening method; assay type: functional
A-375 [4] = assay: Increase in cytochrome C release in human A375 cells at 4 uM after 24 hrs by Western blot; assay type: functional, cell-based
In short: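 Western blot of A375 cell lysates after 24 h exposure at 4 µM, with 30 µg protein/lane on 12% SDS-PAGE and transfer to PVDF. Probed overnight at 4 °C with anti-cytochrome c (1:500), then HRP secondary and chemiluminescence. β-actin was the loading control; untreated and DMSO-only cells served as controls.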

NCI/ADR-RES = assay: Growth inhibition of human NCI/ADR-RES cells by NCI anti-cancer screening method; assay type: functional
A-375 [5] = assay: Increase in p27 protein expression in human A375 cells at 4 uM after 24 hrs by Western blot; assay type: functional, cell-based
In short: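 A375 cells (DMEM, 10% FCS, 37 °C, 5% CO2) were treated at 4 µM for 24 h. Lysates were loaded at 30 µg protein/lane on 12% SDS-PAGE and transferred to PVDF. Membranes were blocked 2 h in TBST, incubated with primary antibody overnight at 4 °C (p53 1:100, p27 1:500, NF-κB p65 1:500), then HRP secondary 1 h, with chemiluminescent detection. β-actin was the loading control; untreated and DMSO controls were run.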

CAKI-1 = assay: Growth inhibition of human Caki1 cells by NCI anti-cancer screening method; assay type: functional
NCI = assay: Growth inhibition of human […] cells by NCI anti-cancer screening method; assay type: functional
ACHN = assay: Growth inhibition of human ACHN cells by NCI anti-cancer screening method; assay type: functional
A-375 [6] = assay: Decrease in CDK2 protein expression in human A375 cells at 4 uM after 24 hrs by Western blot; assay type: functional, cell-based
In short: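 A375 cells treated at 4 µM for 24 h, lysed, protein quantified by Bradford. 30 µg/lane run on 12% SDS-PAGE and transferred to PVDF. Blocked 2 h in TBST with 5% blocker. Probed with rabbit polyclonal CDK2 antibody (1:500) overnight at 4 °C, then HRP secondary (1:2000) 1 h. Chemiluminescent detection; β-tubulin loading control; untreated and DMSO controls.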

OVCAR-5 = assay: Growth inhibition of human OVCAR5 cells by NCI anti-cancer screening method; assay type: functional
T47D = assay: Growth inhibition of human T47D cells by NCI anti-cancer screening method; assay type: functional
K562 = assay: Growth inhibition of human K562 cells by NCI anti-cancer screening method; assay type: functional
OVCAR-4 = assay: Growth inhibition of human OVCAR4 cells by NCI anti-cancer screening method; assay type: functional
NCI-H23 = assay: Growth inhibition of human NCI-H23 cells by NCI anti-cancer screening method; assay type: functional
HCC 2998 = assay: Growth inhibition of human HCC2998 cells by NCI anti-cancer screening method; assay type: functional

COc1cc2c(cc1OCCCCCOc1ccc(-n3c(C)nc4ccccc4c3=O)cc1)N=C[C@@H]1CCCN1C2=O
Activity (A-375 [1]): Active
GI50 (SN12C): 240 nM
GI50 (KM12): 170 nM
GI50 (SNB-75): 380 nM
GI50 (A549): 230 nM
GI50 (DU-145): 260 nM
GI50 (UACC-62): 160 nM
GI50 (NCI-H460): 200 nM
GI50 (BT-549): 110 nM
Activity (A-375 [2]): 31.52%
GI50 (SNB-19): 280 nM
GI50 (M14): 170 nM
Activity (A-375 [3]): 9.15%
GI50 (NCI-H322M): 260 nM
GI50 (786-0): 170 nM
GI50 (SK-MEL-5): 160 nM
GI50 (SK-MEL-2): 420 nM
GI50 (IGROV-1): 180 nM
Activity (A-375 [4]): Active
GI50 (NCI/ADR-RES): 1730 nM
Activity (A-375 [5]): Active
GI50 (CAKI-1): 190 nM
GI50 (NCI): 190 nM
GI50 (ACHN): 290 nM
Activity (A-375 [6]): Active
GI50 (OVCAR-5): 330 nM
GI50 (T47D): 170 nM
GI50 (K562): 60 nM
GI50 (OVCAR-4): 370 nM
GI50 (NCI-H23): 230 nM
GI50 (HCC 2998): 260 nM
